# ChEMBL document CHEMBL4837261, “Optimization of TopoIV Potency, ADMET Properties, and hERG Inhibition of 5-Amino-1,3-dioxane-Linked Novel Bacterial Topoisomerase Inhibitors: Identification of a Lead with In Vivo Efficacy against MRSA” (J Med Chem, 2021)
# Activity calls are given as the source filed them. The calls are words filed in the database; no cut-off is given here.
# Experiments:
# [1] = tested on: Streptococcus pyogenes; assay: Antibacterial activity against Streptococcus pyogenes isolates by CLSI method; format: functional
# [2] = tested on: Staphylococcus aureus; assay: Antibacterial activity against cystic fibrosis isolate Staphylococcus aureus by CLSI method; format: functional
# [3] = tested on: Staphylococcus aureus; assay: Antibacterial activity against methicillin-resistant Staphylococcus aureus USA300 by CLSI method; format: functional
# [4] = Growth inhibition of human K/VP.5 cells incubated for 48 hrs by NBTI cell counting analysis; format: functional; conditions: K562, 48 h
# [5] = target: Topoisomerase IV (Staphylococcus aureus, UniProt P0C1S7+P0C1U9); assay: Inhibition of Staphylococcus aureus topoisomerase IV decatenation activity using kDNA as substrate by ethidium bromide/bromophenol blue staining based agarose gel electrophoresis analysis; format: protein-complex assay
# [6] = target: DNA gyrase (Staphylococcus aureus, UniProt P0A0K8+P20831); assay: Inhibition of Staphylococcus aureus Gyrase supercoiling activity assessed as reduction in supercoiling pBR322 DNA by measuring relaxation by bromophenol blue staining based TAE gel method; format: protein-complex assay
# [7] = tested on: Staphylococcus aureus; assay: Antibacterial activity against Staphylococcus aureus harbouring GyrA D83N mutant by CLSI method; format: functional
# [8] = tested on: K562; assay: Growth inhibition of log-phase human K562 cells incubated for 48 hrs by NBTI cell counting analysis; format: functional, cell-based; conditions: k562
# [9] = tested on: Staphylococcus aureus; assay: Antibacterial activity against Staphylococcus aureus ATCC 29213 by CLSI method; format: functional
# [10] = tested on: Staphylococcus aureus; assay: Antibacterial activity against Staphylococcus aureus 3527 by CLSI method; format: functional
# [11] = Half life in ICR (CD-1) mouse at 10 mg/kg, iv measured up to 1440 mins by LC-MS/MS analysis; format: ADME, organism-based; conditions: in vivo
# How it was run: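 Male ICR (CD-1) mice, 22 ± 2 g, given the free base in DMSO/Solutol HS-15/0.9% NaCl (5/5/90, v/v/v), IV at 10 mg/kg or PO at 50 mg/kg; 24 mice per route, three per timepoint. Plasma was taken by cardiac puncture at 3–1440 min (IV) or 10–1440 min (PO), measured by LC-MS/MS, and parameters were derived by noncompartmental analysis.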
# [12] = target: T1, DNA gyrase (Staphylococcus aureus) (UniProt P0A0K8+P20831); assay: Inhibition of Staphylococcus aureus DNA Gyrase assessed as reduction in supercoiling pBR322 DNA by measuring induction of single strand breaks at 100 uM by ethidium bromide staining based agarose gel electrophoresis; format: protein-complex assay
# [13] = target: T1, DNA gyrase (Staphylococcus aureus); assay: Inhibition of Staphylococcus aureus DNA Gyrase assessed as reduction in supercoiling pBR322 DNA by measuring induction of double strand breaks at 200 uM by ethidium bromide staining based agarose gel electrophoresis; format: protein-complex assay
# [14] = Metabolic stability in CD1 mouse liver microsomes assessed as intrinsic clearance at 2 uM measured up to 120 mins by LC-MS/MS analysis; format: ADME, Microsome; conditions: 2 h
# [15] = Thermodynamic solubility of the compound at pH 7.4; format: physicochemical; conditions: buffer, read-out: Therm_solubility
# How it was run: (§1)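 Run at Charles River (Worcester). Plasma protein binding was measured in mouse, dog and human plasma. Thermodynamic solubility was measured in buffer at pH 7.4.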
# [16] = tested on: Bacillus anthracis; assay: Antibacterial activity against Bacillus anthracis by CLSI method; format: functional
# [17] = target: Voltage-gated inwardly rectifying potassium channel KCNH2 (Homo sapiens, UniProt Q12809); assay: Inhibition of human ERG
# How it was run: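 hERG channel inhibition was measured on the IonWorks Barracuda automated patch system. IC50 came from eight-point concentration–response curves with four replicates per concentration.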
# [18] = tested on: Enterococcus sp.; assay: Antibacterial activity against Enterococcus sp. by CLSI method; format: functional
# [19] = Plasma protein binding in dog; format: ADME, cell-free, Canis lupus familiaris; conditions: read-out: PPB (converted); how it was run: as §1
# [20] = Plasma protein binding in mouse; format: ADME, cell-free; conditions: read-out: PPB (converted); how it was run: as §1
# [21] = tested on: Staphylococcus aureus; assay: Antibacterial activity against Staphylococcus aureus by CLSI method; format: functional
# How it was run: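 MICs were determined by broth microdilution per CLSI guidelines, in triplicate at minimum. Strains were S. aureus ATCC 29213, MRSA USA300 and a cystic fibrosis respiratory isolate, and ranges are given where seen.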
# [22] = tested on: Streptococcus pneumoniae; assay: Antibacterial activity against Streptococcus pneumoniae by CLSI method; format: functional
# [23] = tested on: Acinetobacter baumannii; assay: Antibacterial activity against Acinetobacter baumannii by CLSI method; format: functional
# [24] = Metabolic stability in CD1 mouse liver microsomes assessed as half life at 2 uM measured up to 120 mins by LC-MS/MS analysis; format: ADME, Microsome
# [25] = Plasma protein binding in human; format: ADME, cell-free; conditions: read-out: PPB (converted); how it was run: as §1
# [26] = tested on: Staphylococcus aureus; assay: Antibacterial activity against fluoroquinolone-resistant methicillin-resistant Staphylococcus aureus by CLSI method; format: functional
# How it was run: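 MICs against ciprofloxacin-resistant MRSA USA300, determined following CLSI guidelines. Each determination was run at least in triplicate, and observed ranges were reported where appropriate.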
# [27] = Metabolic stability in human microsomes assessed as half life; format: ADME, Microsome
# How it was run: (§2)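 Run at RTI International. Covers plasma protein binding (mouse, human; percent free), CACO-2 permeability and efflux, and microsomal stability (mouse and human microsomes) giving half-life.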
# [28] = target: CYP2C19 (Homo sapiens, UniProt P33261); assay: Inhibition of CYP2C19 (unknown origin) at 10 uM relative to control; format: ADME
# [29] = target: CYP1A2 (Homo sapiens, UniProt P05177); assay: Inhibition of CYP1A2 (unknown origin) at 10 uM relative to control; format: ADME
# [30] = Permeability of the compound from apical to basolateral side in human Caco-2 cells; format: ADME, cell-based; conditions: read-out: permeability
# [31] = target: CYP2C9 (Homo sapiens, UniProt P11712); assay: Inhibition of CYP2C9 (unknown origin) at 10 uM relative to control; format: ADME
# [32] = Metabolic stability in CD1 mouse microsomes assessed as half life; format: ADME, Microsome
# [33] = target: 5-hydroxytryptamine receptor 2B (Homo sapiens) (UniProt P41595); assay: Displacement of [3H]Lysergic acid diethylamide from human recombinant 5HT2B receptor expressed in CHO-K1 cells at 100 uM by radioligand binding assay; format: cell-based
# [34] = target: CYP2B6 (Homo sapiens, UniProt P20813); assay: Inhibition of CYP2B6 (unknown origin) at 10 uM relative to control; format: ADME
# [35] = tested on: HepaRG; assay: Cytotoxicity against human HepaRG cells at 100 uM by ATP depletion assay; format: cell-based
# How it was run: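 An ATP depletion read-out in HepaRG cells gave cytotoxicity across 0.01–100 μM, reported as % cytotoxicity at 100 μM.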
# [36] = tested on: Staphylococcus aureus; assay: Selectivity index, ratio of IC50 for inhibition of Staphylococcus aureus topoisomerase IV decatenation activity to IC50 for inhibition of Staphylococcus aureus DNA gyrase supercoiling activity
# How it was run: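 Both IC50s were measured in gel-based assays with S. aureus enzymes: supercoiling inhibition for DNA gyrase and decatenation inhibition for TopoIV. The ratio is TopoIV IC50 divided by gyrase IC50.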
# [37] = target: CYP2C8 (Homo sapiens, UniProt P10632); assay: Inhibition of CYP2C8 (unknown origin) at 10 uM relative to control; format: ADME
# [38] = target: Acetylcholinesterase (Homo sapiens) (UniProt P22303); assay: Inhibition of human recombinant acetylcholinesterase receptor expressed in HEK293 cells at 100 uM by spectrophotometry; format: cell-based
# [39] = Permeability of the compound from basolateral to apical side in human Caco-2 cells; format: ADME, cell-based; conditions: read-out: permeability; how it was run: as §2
# [40] = target: CYP2D6 (Homo sapiens, UniProt P10635); assay: Inhibition of CYP2D6 (unknown origin) at 10 uM relative to control; format: ADME
compound,measurement,setting,value
C[C@H]1COc2c(N3CCN(C)CC3)c(F)cc3c(=O)c(C(=O)O)cn1c23.C[C@H]1COc2c(N3CCN(C)CC3)c(F)cc3c(=O)c(C(=O)O)cn1c23.O [LEVOFLOXACIN],MIC50,[1],8 µg/mL
same,MIC90,[1],64 µg/mL
COc1ccc2ncc(F)c(C(O)C[C@H]3OC[C@H](NCc4ccc5c(n4)NC(=O)CO5)CO3)c2c1 (mixture of isomers),MIC,[2],0.5 µg/mL
same,MIC,[3],0.25 µg/mL
same,IC50,[4],> 50 µM
same,IC50,[5],2.6 µM
same,IC50,[6],0.52 µM
same,MIC,[7],4 µg/mL
same,IC50,[8],Not Active
same,MIC,[9],0.5 µg/mL
same,MIC,[10],≤ 0.5 µg/mL
COc1ccc2ncc(F)c(C[C@H](O)[C@@H]3CC[C@@H](NCc4cc5c(nn4)OCCS5)CO3)c2n1,half-life,[11],18.6 min
O=c1ccc2ncc(=O)n3c2n1C[C@H]3CN1CCC(NCc2cc3c(cn2)OCCC3)CC1 [GEPOTIDACIN],MIC,[2],0.25 µg/mL
same,MIC,[3],0.25 µg/mL
same,Activity,[12],Active
same,MIC,[7],8 µg/mL
same,Activity,[13],Active
same,MIC,[9],0.25 µg/mL
same,MIC,[10],0.25 µg/mL
COc1ccc2ncc(F)c(C(O)C[C@H]3OC[C@H](NCc4ccc5c(c4)OCCO5)CO3)c2c1 (mixture of isomers),intrinsic clearance (CLint),[14],835 µL/min/mg
same,MIC,[2],0.125 µg/mL
same,MIC,[3],0.125 µg/mL
same,IC50,[4],23.8 µM
same,solubility thermodynamic,[15],186 µM
same,MIC50,[16],2 µg/mL
same,MIC90,[16],8 µg/mL
same,IC50,[5],5.5 µM
same,IC50,[17],8 µM
same,MIC50,[18],0.12 µg/mL
same,fraction unbound,[19],0.11
same,fraction unbound,[20],0.11
same,MIC50,[21],0.12 µg/mL
same,MIC50,[22],1 µg/mL
same,MIC50,[23],32 µg/mL
same,IC50,[6],0.064 µM
same,MIC,[7],2 µg/mL
same,half-life at 2 µM,[24],6.54 min
same,fraction unbound,[25],0.11
same,MIC,[9],0.125 µg/mL
same,MIC,[10],0.125 µg/mL
same,MIC,[26],0.25 µg/mL
COc1ccc2nccc(CCN3CCC(NCc4cc5c(cn4)OCCO5)CC3)c2c1,intrinsic clearance (CLint),[14],2150 µL/min/mg
same,half-life at 2 µM,[24],2.54 min
COc1ccc2ncc(F)c(C(O)C[C@H]3OC[C@H](NCc4cc5c(nn4)OCCS5)CO3)c2n1 (mixture of isomers),half-life,[27],26 min
same,MIC,[2],0.5 µg/mL
same,MIC,[3],1 µg/mL
same,inhibition at 10 µM,[28],> 50%
same,IC50,[5],11 µM
same,inhibition at 10 µM,[29],> 50%
same,Papp A→B,[30],7.85 ×10⁻⁶ cm/s
same,inhibition at 10 µM,[31],> 50%
same,half-life,[32],21 min
same,inhibition,[33],> 45%
same,inhibition at 10 µM,[34],> 50%
same,IC50,[6],0.24 µM
same,Activity,[35],17%
same,MIC,[7],8 µg/mL
same,Ratio IC50,[36],47
same,inhibition at 10 µM,[37],> 50%
same,inhibition,[38],> 45%
same,Papp B→A,[39],94.8 ×10⁻⁶ cm/s
same,MIC,[9],0.5 µg/mL
same,inhibition at 10 µM,[40],> 50%
same,MIC,[10],0.5 µg/mL
